Published values from different studies.
Protocols differ between the studies behind these lines.
CDK19: Cyclin-dependent kinase 19 (CDK19, Homo sapiens, UniProt Q9BWU1)
CDK19 with cyclin C: Cyclin-dependent kinase 19, with cyclin C (CDK19, Homo sapiens, UniProt Q9BWU1)

C[C@@H]1CN(c2ccc3ncc(-c4ccc5[nH]nc(C6CC6)c5c4)n3n2)C[C@H](C)O1 — remaining binding (CDK19; binding; competition with immobilised ligand; 0.5 µM): 13%
F[C@@H]1CCN(c2nccc(-c3cnn4ncccc34)n2)C1 — remaining binding (CDK19; binding; 1 µM): 100%
CC(C)(C)c1nc(-c2cccc(NS(=O)(=O)c3c(F)cccc3F)c2F)c(-c2ccnc(N)n2)s1 — remaining activity (CDK19 with cyclin C; enzyme activity; inhibitor; radiometric; 1 µM): 94%
Cc1ccc(C(=O)Nc2ccc(CN3CCN(C)CC3)c(C(F)(F)F)c2)cc1C#Cc1cnc2cccnn12 — remaining activity (CDK19; enzyme activity; inhibitor; 23.5 nM): 31%
O=C(Nc1cnn(-c2csc(C(=O)NC3COC3)c2)c1)Nc1c(F)cccc1Cl — remaining activity (CDK19 with cyclin C; enzyme activity; inhibitor; 5 µM): 96.2%
CN1CCN(C(=O)c2ccc3cc(CCNc4ccnc5ccc(C#N)cc45)ccc3c2)CC1 — inhibition (CDK19; binding; competition with immobilised ligand; 2 µM): > 85%
Cc1sc(C(=O)NC2COC2)cc1-n1cc(NC(=O)Nc2c(F)cccc2Cl)cn1 — remaining activity (CDK19 with cyclin C; enzyme activity; inhibitor; 10 µM): 98.1%
CC(C)(C)c1nc2c(s1)c1nc(N)ncc1c1ccc(NS(=O)(=O)c3c(F)cccc3F)c(F)c12 — remaining activity (CDK19 with cyclin C; enzyme activity; inhibitor; radiometric; 1 µM): 98%
C[C@@H]1CCN(c2nccc(-c3cnn4ncccc34)n2)C1 — remaining binding (CDK19; binding; 1 µM): 97%
